Source: ChEMBL document CHEMBL1155217, “Synthesis and evaluation of 3-(dihydroxyboryl)benzoic acids as D,D-carboxypeptidase R39 inhibitors” (J Med Chem, 2009)
Residue numbers refer to the chain shown, from its start. pIC50: −log10 of the molar value.

Experiments:
[1] = target: T1, Penicillin-binding protein 2x (Streptococcus pneumoniae serotype 4 (strain ATCC BAA-334 / TIGR4)) (UniProt P14677); experiment: Inhibition of penicillin-resistant Streptococcus pneumoniae 5204 PBP2X assessed as residual activity at 100 uM preincubated for 4 hrs before addition of substrate mixture of (R)-[2-(benzoylamino)propionylsulfanyl]acetic acid and 5,5'-dithiobis(2-nitrobenzoic acid)
T1 sequence (whole entry): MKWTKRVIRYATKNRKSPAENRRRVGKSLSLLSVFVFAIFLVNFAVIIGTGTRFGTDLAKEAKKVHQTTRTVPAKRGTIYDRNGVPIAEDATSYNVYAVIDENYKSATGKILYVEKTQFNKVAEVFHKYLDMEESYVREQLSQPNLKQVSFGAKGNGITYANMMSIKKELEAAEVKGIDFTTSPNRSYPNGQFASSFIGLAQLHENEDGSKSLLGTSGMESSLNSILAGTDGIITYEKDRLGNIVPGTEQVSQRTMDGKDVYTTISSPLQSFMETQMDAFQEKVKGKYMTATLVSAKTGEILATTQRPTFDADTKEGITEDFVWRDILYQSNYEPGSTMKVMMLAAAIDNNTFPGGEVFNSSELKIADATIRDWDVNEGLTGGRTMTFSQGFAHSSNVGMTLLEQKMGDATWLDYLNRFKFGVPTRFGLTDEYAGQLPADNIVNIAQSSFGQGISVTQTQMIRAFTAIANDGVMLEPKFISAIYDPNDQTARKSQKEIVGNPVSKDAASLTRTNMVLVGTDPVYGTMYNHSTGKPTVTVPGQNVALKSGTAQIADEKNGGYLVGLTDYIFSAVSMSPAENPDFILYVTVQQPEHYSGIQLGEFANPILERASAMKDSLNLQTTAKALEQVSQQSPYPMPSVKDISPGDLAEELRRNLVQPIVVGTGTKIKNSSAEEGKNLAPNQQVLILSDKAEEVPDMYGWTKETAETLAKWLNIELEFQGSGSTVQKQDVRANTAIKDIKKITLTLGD
Method in brief: (§1)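 PBP2x-5204 (0.6 μM) preincubated with compound in 10 mM sodium phosphate pH 7.0, 70 mM D-alanine, 0.01 mg/mL BSA, 4 h, 25 °C. S2d (final 1 mM) and DTNB (final 0.5 mM) then added. Residual activity taken from initial rate at 412 nm against uninhibited enzyme (six replicates per plate). Triplicates. IC50 by nonlinear regression.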

[2] = Solubility in sodium phosphate buffer saline of pH 7.2; type: physicochemical
[3] = target: T2, Penicillin-binding protein 2X (Streptococcus pneumoniae R6) (UniProt P59676); experiment: Inhibition of penicillin-sensitive Streptococcus pneumoniae R6 PBP2X assessed as residual activity at 100 uM preincubated for 60 mins before addition of substrate mixture of (R)-[2-(benzoylamino)propionylsulfanyl]acetic acid and 5,5'-dithiobis(2-nitrobenzoic acid)
T2 sequence (whole entry): T1 sequence (whole entry) with T385M
Method in brief: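 PBP2x-R6 (0.09 μM) preincubated with compound in 10 mM sodium phosphate pH 7.0, 0.01 mg/mL BSA, 60 min, 25 °C. S2d (final 1 mM) and DTNB (final 0.5 mM) then added. Residual activity from initial rate at 412 nm, relative to enzyme-only wells. Triplicates. Repeated with 0.01% Triton X-100 when RA <80%.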

[4] = target: D-alanyl-D-alanine carboxypeptidase (Actinomadura sp. R39) (UniProt P39045); experiment: Inhibition of Actinomadura sp. R39 penicillin-binding protein assessed as residual activity at 100 uM preincubated for 60 mins before addition of substrate mixture of (R)-[2-(benzoylamino)propionylsulfanyl]acetic acid and 5,5'-dithiobis(2-nitrobenzoic acid)
Chain of D-alanyl-D-alanine carboxypeptidase (Actinomadura sp. R39) (P39045 whole entry): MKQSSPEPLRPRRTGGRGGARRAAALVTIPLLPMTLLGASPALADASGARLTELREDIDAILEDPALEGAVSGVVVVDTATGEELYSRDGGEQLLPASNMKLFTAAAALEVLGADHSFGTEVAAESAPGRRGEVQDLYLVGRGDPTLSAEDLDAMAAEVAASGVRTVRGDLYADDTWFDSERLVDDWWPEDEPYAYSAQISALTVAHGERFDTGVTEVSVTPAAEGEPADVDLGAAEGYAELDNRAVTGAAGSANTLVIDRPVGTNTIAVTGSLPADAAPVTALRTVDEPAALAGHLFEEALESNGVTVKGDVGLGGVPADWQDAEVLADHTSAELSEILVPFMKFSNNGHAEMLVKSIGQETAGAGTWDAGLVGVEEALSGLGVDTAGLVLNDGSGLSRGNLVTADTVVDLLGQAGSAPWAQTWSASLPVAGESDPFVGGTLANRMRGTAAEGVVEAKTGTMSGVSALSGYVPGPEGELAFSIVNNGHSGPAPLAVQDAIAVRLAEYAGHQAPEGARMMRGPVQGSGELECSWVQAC
Method in brief: (§2)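 Purified R39 (3.5 nM) preincubated with compound in 10 mM sodium phosphate pH 7.2, 100 mM NaCl, 100 mM D-alanine, 0.01 mg/mL BSA, 60 min, 25 °C. S2d then added (final 1 mM) with DTNB (final 0.5 mM; 1% v/v DMF). Initial hydrolysis rate read at 412 nm. Spontaneous substrate hydrolysis was measured without enzyme. Triplicates. IC50 from nonlinear regression of RA across a concentration range.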

[5] = target: D-alanyl-D-alanine carboxypeptidase (Actinomadura sp. R39, UniProt P39045); experiment: Inhibition of Actinomadura sp. R39 penicillin-binding protein preincubated for 60 mins before addition of substrate mixture of (R)-[2-(benzoylamino)propionylsulfanyl]acetic acid and 5,5'-dithiobis(2-nitrobenzoic acid); method in brief: as §2
Chain of D-alanyl-D-alanine carboxypeptidase (P39045 whole entry): as above

[6] = target: T2, Penicillin-binding protein 2X (Streptococcus pneumoniae R6); experiment: Inhibition of penicillin-sensitive Streptococcus pneumoniae R6 PBP2X assessed as residual activity at 500 uM preincubated for 60 mins before addition of substrate mixture of (R)-[2-(benzoylamino)propionylsulfanyl]acetic acid and 5,5'-dithiobis(2-nitrobenzoic acid)
Method in brief: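 S. pneumoniae PBP2xR6 (0.09 μM) was preincubated with compound in 10 mM sodium phosphate pH 7.0 with 0.01 mg/mL BSA, for 60 min at 25 °C. S2d (1 mM final) and DTNB (0.5 mM final) were added, and the initial hydrolysis rate was monitored at 412 nm. Uninhibited activity (six replicates per plate) was set as 100%; assays ran in triplicate.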

[7] = target: T1, Penicillin-binding protein 2x (Streptococcus pneumoniae serotype 4 (strain ATCC BAA-334 / TIGR4)); experiment: Inhibition of penicillin-resistant Streptococcus pneumoniae 5204 PBP2X assessed as residual activity at 500 uM preincubated for 4 hrs before addition of substrate mixture of (R)-[2-(benzoylamino)propionylsulfanyl]acetic acid and 5,5'-dithiobis(2-nitrobenzoic acid); method in brief: as §1
[8] = target: D-alanyl-D-alanine carboxypeptidase (Actinomadura sp. R39) (UniProt P39045); experiment: Inhibition of Actinomadura sp. R39 penicillin-binding protein assessed as residual activity at 500 uM preincubated for 60 mins before addition of substrate mixture of (R)-[2-(benzoylamino)propionylsulfanyl]acetic acid and 5,5'-dithiobis(2-nitrobenzoic acid)
Method in brief: (§3)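 Purified Actinomadura R39 D,D-peptidase (3.5 nM) was preincubated with compound for 60 min at 25 °C. S2d (1 mM final) and DTNB (0.5 mM final) were then added, with 1% v/v DMF. Initial rate was read at 412 nm, corrected for enzyme-free hydrolysis, in triplicate.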

[9] = Solubility in sodium phosphate buffer saline of pH 7.2 at 1 mM; type: physicochemical; conditions: pH 7.2, 1000 µM
[10] = target: D-alanyl-D-alanine carboxypeptidase (Actinomadura sp. R39) (UniProt P39045); experiment: Inhibition of Actinomadura sp. R39 penicillin-binding protein at 0.5 mM preincubated for 60 mins before addition of substrate mixture of (R)-[2-(benzoylamino)propionylsulfanyl]acetic acid and 5,5'-dithiobis(2-nitrobenzoic acid); method in brief: as §3
[11] = tested on: Streptococcus pneumoniae; experiment: Inhibition of Streptococcus pneumoniae PBP1B assessed as residual activity at 1 mM after 60 mins by SDS-PAGE
[12] = target: Penicillin-binding protein 2x (Streptococcus pneumoniae serotype 4 (strain ATCC BAA-334 / TIGR4), UniProt P14677); experiment: Inhibition of penicillin-resistant Streptococcus pneumoniae 5204 PBP2X preincubated for 4 hrs before addition of substrate mixture of (R)-[2-(benzoylamino)propionylsulfanyl]acetic acid and 5,5'-dithiobis(2-nitrobenzoic acid); method in brief: as §1

Q: With `OB(O)c1ccc(-c2ccc(B(O)O)cc2)cc1` as the compound, how does the Activity [1] read?
A: 95%

Q: What about the solubility [2] of the same compound?
A: Insoluble

Q: What about the Activity [3] of the same compound?
A: 104%

Q: Which results are given for `OB(O)c1ccc(-c2ccccc2)cc1` [BIPHENYLBORONIC ACID]?
A: Activity [1]: 120%; Activity [4]: 104%; solubility [2]: Insoluble; Activity [3]: 90%

Q: With `O=C(Cc1ccccc1)Nc1cc(B(O)O)cc(C(=O)O)c1` as the compound, how does the pIC50 [5] read?
A: 4.06

Q: With `O=C(O)c1cccc(B(O)O)c1` as the compound, how does the pIC50 [5] read?
A: 3.40

Q: Which Activity [6] does the source give for `CN(C)c1cccc2c(S(=O)(=O)Nc3cccc(B(O)O)c3)cccc12` here?
A: 91%

Q: With `OB(O)c1ccc(Oc2ccccc2)cc1` as the compound, how does the Activity [1] read?
A: 108%

Q: Which Activity [6] does the source give for `CC1(C)OB(c2cccc(C(=O)O)c2)OC1(C)C` here?
A: 93%

Q: What about the Activity [7] of the same compound?
A: 98%

Q: What about the Activity [8] of the same compound?
A: 38%

Q: And the solubility [9]?
A: Insoluble

Q: What about the inhibition [10] of the same compound?
A: > 50%

Q: Which Activity [6] does the source give for `OB(O)c1ccccc1` [PHENYLBORONIC ACID] here?
A: 114%

Q: What about the Activity [7] of the same compound?
A: 78%

Q: And the solubility [9]?
A: Insoluble

Q: What about the inhibition [10] of the same compound?
A: 50%

Q: Which results are given for `O=C(O)c1cc(NC(=O)c2ccccc2)cc(B(O)O)c1`?
A: Activity [11]: 85%; pIC50 [5]: 4.47

Q: For `COc1ccccc1C(=O)Nc1cc(B(O)O)cc(C(=O)O)c1`, which Activity [11] is on record?
A: 82%

Q: And the pIC50 [5]?
A: 4.64

Q: What does the source list for `O=C(COc1ccccc1)Nc1cc(B(O)O)cc(C(=O)O)c1`?
A: Activity [11]: 83%; pIC50 [5]: 4.55

Q: Which Activity [11] does the source give for `O=C(O)c1cc(NC(=O)c2cccs2)cc(B(O)O)c1` here?
A: 70%

Q: And the pIC50 [5]?
A: 4.49

Q: With `O=C(O)c1ccc(B(O)O)s1` as the compound, how does the pIC50 [12] read?
A: < 3.00

Q: With `O=C(Cc1cccs1)Nc1cc(B(O)O)cc(C(=O)O)c1` as the compound, how does the Activity [11] read?
A: 53%

Q: And the pIC50 [5]?
A: 4.11
